SMILES strings stand for the structures.

Experimental findings from ChEMBL document CHEMBL3244186, “Synthesis and evaluation of the thiosemicarbazone, dithiocarbazonate, and 2'-pyrazinylhydrazone of pyrazinecarboxaldehyde as agents for the treatment of iron overload” (J Med Chem, 1979) are described below.

A short description of series [1]: Iron chelating activity assessed as removal of [59]-Fe from [59]-Fe-labeled transferrin at 1 mM measured per hr by spectrometric analysis. It counts as physicochemical. Particulars: 1000 µM. In a few lines:
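About 10^6 cpm of 59Fe-labeled transferrin in 1.0 mL of 0.1 M Hepes (pH 7.00), inside a dialysis sack, dialyzed at room temperature against 25.0 mL of 1.00 mM ligand in the same buffer. Dialysate aliquots of 1.00 mL taken at intervals were gamma-counted (800-1400 keV window). Initial release rates were derived from these counts.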

The nature of series [2]: Binding affinity to Fe(NO3)3 assessed as stability constant. In kind it is physicochemical. In short, it runs like this:
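Minimum stability constant and stoichiometry were found by continuous variation (Job plot). Metal and ligand solutions stood 1 h and were then diluted with 50 mM barbital buffer (pH 7.4) containing 0.100 M KNO3. Visible absorbance at λmax was read at several times to confirm equilibrium. Absorbance was plotted against metal/(metal + ligand).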

The nature of series [3]: Iron chelating activity assessed as removal of iron from ferritin after 20 hrs by atomic absorption spectrophotometric analysis. It counts as physicochemical. In short, it runs like this: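 Ferritin holding 1.34 mg total Fe was dialyzed at room temperature against 25.0 mL of 1.00 mM ligand solution. Iron in the dialysate was measured by atomic absorption spectroscopy at 20 h.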

For series [4], the system named is Mus musculus. The series can be described thus: Iron chelating activity in iron-overloaded BDF1 mouse assessed as daily urinary iron level at 80 mg/kg, ip treated from day 8 to 13 after erythrocyte suspension injection on day 1, 3 and 5 by atomic absorption spectroscopic analysis. It counts as functional, Urine. Particulars: route intraperitoneal.
Series [5] has as its system Mus musculus. The series can be described thus: Iron chelating activity in iron-overloaded BDF1 mouse assessed as iron level in spleen at 80 mg/kg, ip treated from day 8 to 13 after erythrocyte suspension injection on day 1, 3 and 5 by atomic absorption spectroscopic analysis. It counts as functional. Particulars: route intraperitoneal. In short, it runs like this: (§1)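 Iron-loaded male BDF1 mice (10 per group) given ip drug in EtOH/Tween 80/saline vehicle daily on days 8-13. On day 15, under Et2O, mice were exsanguinated. Organs were washed, frozen, thawed, weighed and homogenized in 0.014 M NaCl made with iron-free water; supernatant iron was measured by AAS, as μg/mouse. Mean ± SD; t test versus iron-loaded vehicle control.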

In series [6] the test system is Mus musculus. The series can be described thus: Iron chelating activity in iron-overloaded BDF1 mouse assessed as iron level in heart at 40 mg/kg, ip treated from day 8 to 13 after erythrocyte suspension injection on day 1, 3 and 5 by atomic absorption spectroscopic analysis. It counts as functional. Particulars: route intraperitoneal. In short, it runs like this:
as §1

The subject of series [7] is Mus musculus. The series can be described thus: Iron chelating activity in iron-overloaded BDF1 mouse assessed as iron level in lung at 40 mg/kg, ip treated from day 8 to 13 after erythrocyte suspension injection on day 1, 3 and 5 by atomic absorption spectroscopic analysis. In kind it is functional. Particulars: route intraperitoneal. In short, it runs like this: as §1

The test system of series [8] is Mus musculus. The series can be described thus: Iron chelating activity in iron-overloaded BDF1 mouse assessed as iron level in heart at 80 mg/kg, ip treated from day 8 to 13 after erythrocyte suspension injection on day 1, 3 and 5 by atomic absorption spectroscopic analysis. It counts as functional. Particulars: route intraperitoneal. In a few lines: as §1
Series [9] in a line: Binding affinity to Fe(NO3)3 assessed as stability constant at pH 7.5 after 1 hr. In kind it is physicochemical. Particulars: pH 7.5, 1 h.
The subject of series [10] is Mus musculus. The series can be described thus: Iron chelating activity in iron-overloaded BDF1 mouse assessed as iron level in liver at 40 mg/kg, ip treated from day 8 to 13 after erythrocyte suspension injection on day 1, 3 and 5 by atomic absorption spectroscopic analysis. Particulars: route intraperitoneal. It counts as functional. In short, it runs like this: as §1

The subject of series [11] is Mus musculus. The series can be described thus: Iron chelating activity in iron-overloaded BDF1 mouse assessed as iron level in spleen at 40 mg/kg, ip treated from day 8 to 13 after erythrocyte suspension injection on day 1, 3 and 5 by atomic absorption spectroscopic analysis. In kind it is functional. Particulars: route intraperitoneal. In short, it runs like this: as §1

Series [12] deals with Mus musculus. The series can be described thus: Iron chelating activity in iron-overloaded BDF1 mouse assessed as transferrin saturation at 80 mg/kg, ip treated from day 8 to 13 after erythrocyte suspension injection on day 1, 3 and 5 relative to control. In kind it is functional. Particulars: route intraperitoneal. In short, it runs like this: (§2)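 Iron-loaded male BDF1 mice (10 per group) received ip drug daily on days 8-13, with non-loaded and iron-loaded vehicle-treated control groups. On day 15, blood collected by cardiac puncture under Et2O was pooled per group. Percent transferrin saturation was measured with a standard hematologic kit.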

The test system of series [13] is Mus musculus. The series can be described thus: Iron chelating activity in iron-overloaded BDF1 mouse assessed as transferrin saturation at 40 mg/kg, ip treated from day 8 to 13 after erythrocyte suspension injection on day 1, 3 and 5 relative to control. Particulars: route intraperitoneal. In kind it is functional. In short, it runs like this: as §2
The test system of series [14] is Mus musculus. The series can be described thus: Iron chelating activity in iron-overloaded BDF1 mouse assessed as iron level in lung at 80 mg/kg, ip treated from day 8 to 13 after erythrocyte suspension injection on day 1, 3 and 5 by atomic absorption spectroscopic analysis. In kind it is functional. Particulars: route intraperitoneal. In a few lines:
as §1

Series [15] deals with Mus musculus. The series can be described thus: Iron chelating activity in iron-overloaded BDF1 mouse assessed as daily urinary iron level at 40 mg/kg, ip treated from day 8 to 13 after erythrocyte suspension injection on day 1, 3 and 5 by atomic absorption spectroscopic analysis. It counts as functional, Urine. Particulars: route intraperitoneal.
A short description of series [16]: Binding affinity to FeSO4 assessed as stability constant at pH 7.5 after 1 hr. In kind it is physicochemical. Particulars: pH 7.5, 1 h.
Series [17] concerns Mus musculus. The series can be described thus: Iron chelating activity in iron-overloaded BDF1 mouse assessed as iron level in liver at 80 mg/kg, ip treated from day 8 to 13 after erythrocyte suspension injection on day 1, 3 and 5 by atomic absorption spectroscopic analysis. In kind it is functional. Particulars: route intraperitoneal. In a few lines:
as §1

With `N/C(S)=N/N=C/c1ccccn1`, the Activity in series [1] is given as 0.3%.

Consider `O=c1cccccc1O` [TROPOLONE], for which the results for the Activity in series [2], in [1] and in series [3] were 10.5, 19.7% and 4.1 µM, respectively.

`S=C([S-])N/N=C/c1cnccn1.[Na+]`: the Activity with Mus musculus [4] was 5.5 µg; in the series with Mus musculus [5], 18.6 µg; in the series on Mus musculus [6], 8.5 µg; in the series on Mus musculus [7], 14.8 µg; in the series with Mus musculus [8], 10.6 µg; in series [9], above 25. Moreover, the Activity with Mus musculus [10] was determined as 193 µg; in the series on Mus musculus [11], 14 µg; in [1], 0.4%; in [3], 48.8 µM; with Mus musculus [12], 27%; in the series on Mus musculus [13] it was 51%. Also, the Activity in the series with Mus musculus [14] is 17.7 µg; with Mus musculus [15], 1.4 µg; in series [16], above 17; in the series on Mus musculus [17], 176 µg.
